Assay results as given in ChEMBL document CHEMBL1138476 (J Med Chem, 2009).
Calls of active or inactive are those of the source. The rule behind the calls is not given here.

Tests used:
Canis familiaris [1] = assay: Effect on respiratory function in spontaneously breathing mongrel dog assessed as change in airway resistance at 5 mg/kg after intravenous infusion for 30 mins (RVb= 20.2+/-12.3 %); format: functional, Canis lupus familiaris
Canis familiaris [2] = assay: Effect on respiratory function in spontaneously breathing mongrel dog assessed as change in tidal volume at 5 mg/kg after intravenous infusion for 60 mins (RVb= 13.0+/-10.3 %); format: functional, Canis lupus familiaris
[3] = Volume of distribution at steady state in chimpanzee at 0.5 mg/kg, iv; format: ADME, organism-based, Pan troglodytes; parameters: dose 0.5 mg/kg, route intravenous; conditions: in vivo, read-out: Vdss
Procedure, shortened: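 Single chimpanzee given 0.5 mg/kg iv over 10 min (0.2 mL/kg) in 10% DMAC, 70% propylene glycol and deionized water. EDTA blood taken predose, at 6, 15 and 30 min, and at 2 to 96 h.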

[4] = Half life in Beagle dog at 1 mg/kg, po by cassette dosing; format: ADME, organism-based, Canis lupus familiaris; parameters: dose 1 mg/kg, route oral; conditions: in vivo
Rattus norvegicus [5] = assay: Anxiolytic activity in rat assessed as decrease in latency to exit dark chamber at 3 mg/kg, po by defensive withdrawal test relative to untreated control; format: functional; parameters: scale not given: the % may be the effect or the level left
Procedure, shortened: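 Rat defensive withdrawal: latency to leave the dark chamber and explore the open field, maximum 900 s. Dosed orally in 0.25% Methocel 60 min before testing; n = 8 per dose, mean ± SEM. Analysed by Kruskal–Wallis followed by Mann–Whitney U against vehicle.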

[6] = Plasma concentration in rat at 30 mg/kg, po after 5 hrs; format: ADME, organism-based; parameters: dose 30 mg/kg, route oral
Procedure, shortened: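 Rats (n = 9, renal function study) given 30 mg/kg po; plasma levels measured in a separate cohort dosed the same way, sampled at 1 and 5 h after dosing.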

[7] = Elimination half life in rat at 1 mg/kg, iv and 5 mg/kg, po; format: ADME, organism-based; conditions: in vivo, read-out: beta t1/2 (converted)
Procedure, shortened: (§1)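 Rats (n = 3) were dosed at 1 mg/kg iv in 10% DMAC, 70% propylene glycol and deionized water, and at 5 mg/kg po in 0.5% methylcellulose.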

[8] = Plasma concentration in dog at 1 mg/kg after intravenous infusion for 30 mins; format: ADME, organism-based, Canis lupus familiaris; parameters: dose 1 mg/kg, route intravenous
[9] = AUC in Beagle dog at 1 mg/kg, po by cassette dosing; format: ADME, organism-based, Canis lupus familiaris; parameters: dose 1 mg/kg, route oral; conditions: plasma
[10] = Oral bioavailability in rat at 5 mg/kg; format: ADME, organism-based; conditions: in vivo; procedure, shortened: as §1
Rattus norvegicus [11] = assay: Toxicity in rat assessed as time spent on rotarod at 1 mg/kg, po after 1 hr by rotarod test; format: organism-based; parameters: dose 1 mg/kg, route oral; conditions: in vivo
Procedure, shortened: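 Rats (N = 8 per dose) dosed po in 0.25% Methocel 1 h before rotorod testing. Time on rotorod in s, given as mean ± SEM against a vehicle (zero dose) group.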

Canis familiaris [12] = assay: Effect on respiratory function in spontaneously breathing mongrel dog assessed as change in airway resistance at 5 mg/kg after intravenous infusion for 15 mins (RVb= 27.8+/-17.9 %); format: functional, Canis lupus familiaris
Rattus norvegicus [13] = assay: Anxiolytic activity in rat assessed as increase in time spent on open arm at 18 mg/kg, po by elevated plus-maze test; format: functional, organism-based; parameters: dose 18 mg/kg
Procedure, shortened: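 Rat elevated plus maze: percent of test time spent in the open arms. Oral dosing in 0.25% Methocel 60 min before testing; n = 12 per dose, mean ± SEM. Analysed by ANOVA followed by Fisher's LSD comparisons against vehicle.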

Vd [3]: 4.2 L/kg | half-life [4]: 10.7 h | concentration at 5 h [6]: 4950 nM | half-life [7]: 13.5 h | concentration at 0.5 h [8]: 473 nM | AUC [9]: 2.02 µM·h | bioavailability [10]: 40%
Compound: CC[C@@H](C)Nc1nc(C)nc2c(-c3ccc(OC)nc3C)c(C)nn12 [PEXACERFONT]
Activity (Canis familiaris [1]): -57.5% | Activity (Canis familiaris [2]): 11.5% | Activity (Rattus norvegicus [5]): 44% | Time (Rattus norvegicus [11]): 133 s | Activity (Canis familiaris [12]): 9% | Activity (Rattus norvegicus [13]): Active
